Published values of several laboratories.
MINK1: Misshapen-like kinase 1 (MINK1, Homo sapiens, UniProt Q8N4C8)
SLC22A11: Solute carrier family 22 member 11 (SLC22A11, Homo sapiens, UniProt Q9NSA0)
RIOK1: Serine/threonine-protein kinase RIO1 (RIOK1, Homo sapiens, UniProt Q9BRS2)

`NC/C(=C\F)COc1cccc(Cn2c(=S)[nH]c(=O)c3[nH]cnc32)c1` gave an inhibition of 2.46% (Diamine oxidase [copper-containing] (AOC1, Homo sapiens, UniProt P19801); enzyme activity, inhibitor; 1 µM).
For `CCN1/C(=C/C(C)=O)Sc2ccc(F)cc21`, the inhibition was 0.37% (Delta-type opioid receptor (OPRD1, Homo sapiens, UniProt P41143); ligand displacement, radioligand; 10 µM).
The inhibition of `C#Cc1cc(-c2cc(Nc3nc(N[C@@H](C)c4ccc(F)cn4)ncc3Cl)n[nH]2)ccc1C=O` is reported as 55.9% (MINK1; enzyme activity, inhibitor; 0.2 µM).
`COc1ccc2oc(-c3ccc4nc(N)oc4c3)c/c(=N\c3ccccc3NC(=O)CCN)c2c1` gave a remaining binding of 106% (Transient receptor potential cation channel subfamily M member 7 (TRPM7, Homo sapiens, UniProt Q96QT4); binding; 1 µM).
`CCCCC(=O)Nc1ccc(-c2ccc3ncn(CCC)c(=O)c3c2)cn1` gave a remaining binding of 99% (MINK1; binding, competition with immobilised ligand; 0.5 µM).
The inhibition of `CC(C)n1c(/C=C/C(O)CC(O)CC(=O)O)c(-c2ccc(F)cc2)c2ccccc21` (stereo not drawn) is reported as 82% (SLC22A11; transporter uptake, inhibitor; 25 µM).
For `Cc1cc(F)cc2c(CCC(=O)N[C@@H]3C(=O)NC[C@H]3O)c(-c3ccc(F)cc3)[nH]c12`, the inhibition was 26% (Alpha-2A adrenergic receptor (ADRA2A, Homo sapiens, UniProt P08913); cell-free assay; 10 µM).
The kinact/KI of `O=C(ON1C(=O)CCC1=O)c1cc(C(F)(F)F)cc(C(F)(F)F)c1` is reported as 91.7 M⁻¹ s⁻¹ (CD209 antigen (CD209, Homo sapiens, UniProt Q9NNX6); cell-free assay, inhibitor; pH 7.4).
`CCCc1nc2c(C)cc(-c3nc4ccccc4n3C)cc2n1Cc1ccc(-c2ccccc2C(=O)O)cc1` gave an inhibition of 90.2% (SLC22A11; transporter uptake, inhibitor; 25 µM).
The remaining binding of `C[C@]1(O)CCCN(c2nc(Nc3ccc(S(=O)(=O)N[C@H]4CC[C@H](CN5CCN(c6ccc(C7CCC(=O)NC7=O)cc6F)CC5)CC4)cc3Cl)ncc2C(F)(F)F)C1` (stereo partly drawn) is reported as 88% (RIOK1; binding, competition with immobilised ligand; 1 µM).
For `CN(CCOc1ccc(CC2SC(=O)NC2=O)cc1)c1ccccn1` (stereo not drawn), the inhibition was 94.1% (SLC22A11; transporter uptake, inhibitor; 25 µM).
The inhibition of `Cc1cc(O)c(-c2ccc([C@@H](C)CN(C)C)cc2)c2c1[nH]c(=O)c1sccc12` is reported as 0.327% (Receptor-interacting serine/threonine-protein kinase 4 (RIPK4, Homo sapiens, UniProt P57078); enzyme activity, inhibitor; 0.1 µM).
`O=C(O)CCc1nc(-c2ccccc2)c(-c2ccccc2)o1` gave an inhibition of 81.6% (SLC22A11; transporter uptake, inhibitor; 25 µM).
With `Cc1cc(S(=O)(=O)N[C@H]2CC[C@H](CN3CCN(c4ccc(C5CCC(=O)NC5=O)cc4F)CC3)CC2)ccc1Nc1ncc(C(F)(F)F)c(N2CCC[C@](C)(O)C2)n1` (stereo partly drawn) the remaining binding was 79% (RIOK1; binding, competition with immobilised ligand; 1 µM).
With `C[C@@H]1CC(=O)NN=C1c1ccc(NN=C(C#N)C#N)cc1` the inhibition was 76.1% (SLC22A11; transporter uptake, inhibitor; 25 µM).
`C1=C/COCc2cc(ccc2OCCN2CCCC2)Nc2nccc(n2)-c2cccc(c2)COC/1` gave a remaining binding of 13% (Tyrosine-protein kinase ABL1 (ABL1, Homo sapiens, UniProt P00519, T315I); binding; 0.1 µM).
For `C[C@]1(O)CCCN(c2nc(Nc3ccc(S(=O)(=O)N[C@H]4CC[C@H](CN5CCN(c6ccc(C7CCC(=O)NC7=O)cc6F)CC5)CC4)cc3F)ncc2C(F)(F)F)C1` (stereo partly drawn), the remaining binding was 34% (STE20-like serine/threonine-protein kinase (SLK, Homo sapiens, UniProt Q9H2G2); binding, competition with immobilised ligand; 1 µM).
For `CC(C)=CCCC1(C)C=Cc2c(O)c3c(c(CC=C(C)C)c2O1)OC12C(=CCCC1C(C)(C)O[C@@]2(C/C=C(\C)C(=O)O)C(=O)O)C3=O` (stereo partly drawn), the inhibition was 87.8% (SLC22A11; transporter uptake, inhibitor; 25 µM).
